Assay outcomes deposited in PubChem BioAssay by several laboratories.
Shown are actives, neighbours in structure and some others; about 4.3% of the full set was active somewhere.
NF-kB expr up – raises NF-kB expression in human neuronal cells; NF-kB reporter expression; stronger effect = higher value; fold change at 12.5 µM; 1.6% of 190,000 active; in the data active means fold change above about 3.3
STAT1 activator – increases IFN-gamma driven STAT1 reporter signal; NIH 3T3 STAT1-luciferase reporter, luminescence; 100% = IFN-gamma alone, no compound; 2.6% of 200,000 active; AID 932; activation (% of control), % at 5.5 µM;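 active means activation above the screen-wide mean activation plus 3 SD, cut at about 130% in these data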;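 further: raw ratio to IFN-gamma control signal so 100% means no change and 0% no light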
FLuc stim CS – affects firefly luciferase, flagging false hits in luciferase stimulation screens. ATPlite luciferase biochemical, luminescence, 10 min; 0 = ATP-free wells, 1 = DMSO control. activation factor at 10 µM. 200,000 tested, under 10 active;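 active means luciferase activation factor, scaled between plate controls, of at least 2 with compound at 10 µM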
Target sequence (P08659 whole entry, looked up): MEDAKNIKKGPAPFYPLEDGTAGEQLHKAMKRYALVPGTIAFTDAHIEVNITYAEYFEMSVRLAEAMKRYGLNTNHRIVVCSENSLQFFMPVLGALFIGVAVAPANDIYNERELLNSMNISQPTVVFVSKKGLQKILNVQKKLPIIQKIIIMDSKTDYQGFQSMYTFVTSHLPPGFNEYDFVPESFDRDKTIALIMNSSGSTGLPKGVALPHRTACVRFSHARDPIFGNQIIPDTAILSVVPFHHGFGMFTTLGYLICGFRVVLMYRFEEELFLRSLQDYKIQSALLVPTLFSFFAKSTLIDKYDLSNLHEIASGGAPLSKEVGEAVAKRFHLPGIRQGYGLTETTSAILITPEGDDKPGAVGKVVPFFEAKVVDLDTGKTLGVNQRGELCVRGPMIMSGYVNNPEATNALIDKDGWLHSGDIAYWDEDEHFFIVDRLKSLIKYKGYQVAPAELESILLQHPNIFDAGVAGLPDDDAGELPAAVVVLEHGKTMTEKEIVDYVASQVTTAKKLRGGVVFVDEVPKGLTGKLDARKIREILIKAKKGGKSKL
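Assay system: Luciferase/luciferin detection reagent, cell-free biochemical luciferase assay / Read-out: luciferase activation / Benchmarks: No-ATP low control, compound-free enzyme-plus-ATP high control / Medium: PBS buffer for ATP / Detection: luminescence measurement of luciferase light output / Schedule: 10 min at ambient temperature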
APP 5'UTR act – APP 5'UTR luciferase reporter activation; SH-SY5Y APP 5'UTR luciferase reporter, luminescence; zero percent = DMSO vehicle wells; activation, % at 2 µM; 1% of 190,000 active; AID 1276;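 active means activation above a set limit, based on mean plus 3 SD of controls, cut at about 140% in these data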
FLuc inh counter – inhibits firefly luciferase, flagging false hits in luciferase inhibition screens; ATPLite firefly luciferase biochemical luminescence, 10 min; inhibition, % at 10 µM; 1.5% of 200,000 active; AID 1006;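 active means inhibition above about 50% when tested at 10 µM, limit read from the data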
The depositor's hits bear a star; nt = no result shown.

SMILES	NF-kB expr up	STAT1 activator	FLuc stim CS	APP 5'UTR act	FLuc inh counter
CCC(=O)Nc1cccc(-c2cnc3ccccc3n2)c1	1.5	129*	0.9	52	10
CN1c2ccccc2N(C)C1(C)c1cccc2ccccc12	0.58	97	1.1	-7	-15
COc1ccc(-c2csc(Nc3ncccc3C)n2)cc1OC	1	141*	1	31	-4
CN(c1ccccc1)S(=O)(=O)c1cccc(C(=O)OCC(=O)NCCCN2CCCC2=O)c1	1	100	1.1	-6	-6
COC(=O)c1ccc2nc(NC(=O)C3CCCCC3)sc2c1	1.6	124	1	141*	2
Cc1cc2cc3c(cc2nc1SCc1ccccn1)OCCO3	1.4	94	1	37	-4
COc1cc(/C=C2/NC(=O)N(Cc3ccccc3F)C2=O)cc(OC)c1O	0.8	109	1	-1	0
O=C(CCN1C(=O)c2cccc3cccc(c23)C1=O)N1CCOCC1	2	129*	0.9	33	7
[O-]/[N+](=C/c1ccc(F)cc1)c1ccc(Cl)cc1	4*	114	0.9	39	15
Cc1ccc(C(=O)/C=C/C(=O)O)cc1	1.2	91	1	23	1
Clc1ccc(/C=N/Nc2nnc(Cl)c3ccccc23)cc1	2	117	0.6	6	42
CCN(CC)S(=O)(=O)c1ccc(C(=O)NCCc2ccccn2)cc1	1.1	110	1	31	-2
Cc1cccc(NC(=O)c2ccc(COc3cccc4ccccc34)o2)n1	0.96	104	1	-10	-4
CN1C(=O)C2(Oc3ccccc3C3CC(c4ccccc4)=NN32)c2ccccc21 (stereo not drawn)	1.8	98	1.1	137*	-11
COc1cc(NC(=O)c2cccc(Br)c2)nc(OC)n1	1.9	123	1	43	2
CC(C)CN(C(=O)c1nn(C)c(=O)c2ccccc12)c1nc2ccccc2s1	0.92	100	1	-3	-3
Cc1nc2sc(-c3ccccc3)cc2c(=O)[nH]1	3.5*	77	0.1	157*	90*
COc1ccccc1-n1cc(C(=O)NCC(=O)N2CCN(c3ccccc3)CC2)c2ccccc2c1=O	2.2	136*	0.3	34	70*
CCOc1ccc(-c2cc(C(=O)O)c3ccccc3n2)cc1	2.7	92	0.1	66	95*
CCOC(=O)N1CCN(C(=O)CSCc2ccccc2)CC1	1.6	130*	1.1	55	-7
Fc1ccccc1/C=N/Nc1ncnc2nc[nH]c12	1.8	137*	0.9	45	12
CC(=O)Nc1ccc(C2Nc3ccccc3C(=O)N2C2CCCCC2)cc1 (stereo not drawn)	3.4*	104	1.1	6	-5
Fc1ccc(-c2n[nH]c(=S)n2/N=C/c2c[nH]c3ccccc23)cc1	0.99	92	1.1	2	-8
COc1ccc(C(=O)/C=C/c2cn(CN3CCN(C)CC3)c3ccccc23)cc1	6.5*	113	0.9	52	13
COc1cccc(-c2nnc(-c3ccc(C)o3)o2)c1	4.2*	120	0.1	164*	86*
SMILES	NF-kB expr up	STAT1 activator	FLuc stim CS	APP 5'UTR act	FLuc inh counter
Cc1cc(C)c2c(N)c(C(=O)c3cccc(Cl)c3)sc2n1	0.63	118	1.1	9	-5
Cc1ccc(-c2csc(NC(=O)COC(=O)c3cccc(S(=O)(=O)N4CCOCC4)c3)n2)cc1	3.6*	131*	0.8	86	18
O=C(/C=C/c1ccco1)NC1=NCCS1	2	145*	0.7	96	34
O=C(CCc1nnc(Cc2ccc3c(c2)OCO3)o1)NC(c1ccccn1)C(F)(F)F (stereo not drawn)	1.2	97	1	-13	-4
Cc1cc(C)cc(OCC(=O)OCC(=O)c2ccc3c(c2)NC(=O)CO3)c1	3.6*	109	1.1	nt	-5
O=C(NCC1CCCC(CNC(=O)N2CCc3ccccc32)C1)N1CCc2ccccc21 (stereo not drawn)	0.64	100	1.1	-4	-8
O=C(NC1=NCCS1)c1cccc(OC(F)F)c1	4.1*	140*	0.7	150*	30
CC(=O)Nc1ccc2c(c1)nc1n2CCSC1	1.3	98	1.1	-2	-6
CCOC(=O)c1csc(NNC=O)n1	1.3	100	1	-4	-2
NS(=O)(=O)c1ccc(O)c(NC(=O)c2ccc([N+](=O)[O-])cc2)c1	1.2	106	1	-1	-2
S=c1[nH]nc(Cc2sc(-c3ccccc3)nc2-c2ccccc2)o1	1.2	106	1	-6	2
O=C(c1ccco1)N1N=C2CCCCCC2C1(O)C(F)(F)F (stereo not drawn)	2.6	100	1	2	-1
Cc1ccc2nc(NC(=O)c3ccc(N4C(=O)CCC4=O)cc3)sc2c1	1.2	114	0.9	8	10
O=C(/C=C/c1cccc([N+](=O)[O-])c1)Nc1ccccn1	0.75	110	1	54	-2
COC(=O)C(C(=O)Nc1nc2ccccc2s1)C1CCCC1 (stereo not drawn)	1.2	95	1.1	-14	-5
COc1cccc(C(=O)Nc2ccc(NC(=O)C(C)(C)C)cn2)c1	1.9	85	0.1	138*	88*
Cn1c(N)c(C(=O)COC(=O)CCCOc2ccc(Cl)cc2Cl)c(=O)n(C)c1=O	1.1	103	1.1	7	-7
Clc1nnc(N/N=C/c2ccccc2)c2ccccc12	2.5	122	0.3	95	69*
CN(C)c1ccc(NC(=O)c2cnsn2)cc1	1.1	81	0.3	86	72*
O=C(CCSc1ccc(Br)cc1)Nc1cccnc1	1.2	103	1.1	14	-7
O=C(O)c1ccc(CSc2nc3ccccc3o2)cc1	1.3	105	1	1	4
N=C1C(c2nc3ccccc3s2)=C(O)CN1C1CCCCC1	1.1	147*	1	42	1
O=C1Nc2ccc(Cl)cc2[C@@](C#CC2CC2)(C(F)(F)F)O1	nt	nt	1	nt	-5
c1ccc(Sc2cnc3ccccc3n2)cc1	1.6	134*	0.9	38	10
O=C(/C=C/c1ccccc1)c1ccc2c(c1)OCCCCO2	2.6	140*	0.1	147*	88*
SMILES	NF-kB expr up	STAT1 activator	FLuc stim CS	APP 5'UTR act	FLuc inh counter
Cc1ccccc1C(=O)Nc1nnc(SC(C)C)s1	1.5	122	1	31	5
Cc1ccc2nsnc2c1NC(=O)COc1ccccc1F	1.3	109	1.1	2	-8
COc1ccc(NC(=O)c2cc(-c3ccccc3OC)on2)cc1	2.3	126	0.9	-74	5
COc1ccc(S(=O)(=O)NCc2ccc(C(=O)N3CCc4ccccc4C3)cc2)cc1	0.87	93	1	-8	-4
CCNC(=S)NNC(=O)c1cc(-c2ccc(OC)cc2)nc2ccccc12	4.1*	82	0	103	96*
COc1ccc(C(=O)C(OC(=O)c2ccccc2)c2ccccc2)cc1 (stereo not drawn)	1.5	133*	1	42	-2
Cc1csc(NC(=O)CSc2nnc(-c3ccccc3)o2)n1	3.1	126	1.1	136*	-5
CCCC(=O)NC(c1ccc(OC)cc1)c1ccc2cccnc2c1O (stereo not drawn)	1.8	95	1	-82	-3
